MrgX1 ag – agonists of human MrgX1 receptor, primary screen, HEK293 cells, Fluo-4 calcium flux; Mas-related G-protein coupled receptor member X1 (Homo sapiens), Q96LB2; actives 0.44% (n = 310,000); AID 588627, 2011; B-score at 10 µM; Fluo-4 calcium fluorescence, agonist mode; active compounds read high;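 active = calcium response B-score plate-corrected fluorescence ratio at least 3 library SD, with starting fluorescence B-score inside 5 SD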
Target sequence (Q96LB2 whole entry, looked up): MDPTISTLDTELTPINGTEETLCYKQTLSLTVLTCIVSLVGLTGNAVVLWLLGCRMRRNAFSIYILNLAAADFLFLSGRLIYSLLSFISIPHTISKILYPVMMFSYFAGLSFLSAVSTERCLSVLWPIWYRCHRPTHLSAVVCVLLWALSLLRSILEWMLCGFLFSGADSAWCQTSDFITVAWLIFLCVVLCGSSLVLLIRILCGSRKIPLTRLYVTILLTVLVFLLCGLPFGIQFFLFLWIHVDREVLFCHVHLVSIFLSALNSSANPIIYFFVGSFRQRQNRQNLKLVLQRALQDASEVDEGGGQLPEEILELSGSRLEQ
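Material: MrgX1-expressing HEK293 cells / Dosing: compound as first of three additions / Incubation: overnight seeding, then 1 h dark dye loading / Signal: Fluo-4 NW calcium fluorescence / Evaluation: B-scored fluorescence response ratio / Benchmarks: positive and negative control wells on each plate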
RGS4 pot – RGS4 potentiators or activators, primary screen, cell-based, HEK293 M3R inducible RGS4, calcium flux | carbachol calcium flux Fluo4; active compounds read low | B-score at 10 µM | actives 0.92% (n = 310,000) | AID 463111, 2010;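 active = B-score of the integrated calcium signal more than 4 SD below the library mean, with starting fluorescence not abnormally high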;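 also: negative B-score means reduced calcium response which marks RGS4 activation or potentiation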
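Detection: kinetic calcium fluorescence imaging with Fluo4-AM dye, 2 µM / Material: HEK293 cells with stable M3R and inducible RGS4 / Schedule: recording 10 s baseline at 1 Hz, 100 s post-agonist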
MrgX1 PAM – positive allosteric modulators of MrgX1, primary screen, HEK293 cells, Fluo-4 calcium flux. Mas-related G-protein coupled receptor member X1 (Homo sapiens), Q96LB2. actives 0.63% (n = 310,000). B-score at 10 µM. FDSS; active compounds read high;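 active = plate-corrected calcium response at least 3 library SD above typical, normal starting fluorescence, not activating the receptor alone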;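 also: compound read alongside a low EC10 to EC30 dose of BAM8-22 agonist; peak minus trough fluorescence over baseline measured at the second addition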
RGS4 inh – RGS4 inhibitors, primary screen, cell-based, HEK293 M3R inducible RGS4, calcium flux; Regulator of G-protein signaling 4 (Homo sapiens), P49798; Fluo-4 calcium flux; active compounds read high; triggered by carbachol at its EC20; B-score at 10 µM; actives 0.45% (n = 310,000); AID 463165, 2010;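 active = B-score, a plate-corrected calcium signal, over three deviations above library mean, with baseline fluorescence within five deviations of library mean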;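 also: RGS4 expression induced by doxycycline in cells with stable M3 receptor; B-score is computed from the integrated fluorescence ratio over baseline after carbachol; higher B-score means a larger calcium signal and so more RGS4 inhibition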
Target sequence (P49798 whole entry, looked up): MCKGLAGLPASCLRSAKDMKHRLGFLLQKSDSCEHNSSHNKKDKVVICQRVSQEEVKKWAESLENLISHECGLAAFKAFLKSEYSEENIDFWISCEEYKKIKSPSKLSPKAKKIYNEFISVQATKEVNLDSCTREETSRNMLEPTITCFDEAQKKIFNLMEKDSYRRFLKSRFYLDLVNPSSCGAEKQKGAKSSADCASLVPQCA
MrgX1 antag – antagonists of human MrgX1 receptor, primary screen, HEK293 cells, Fluo-4 calcium flux | AID 588676, 2011 | B-score at 10 µM | BAM8-22 antagonism; active compounds read low | actives 1.3% (n = 310,000);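 active = calcium-response B-score plate-corrected more than 3 library SD below zero, starting fluorescence within 5 deviations, no agonist response on first addition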;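 also: peak minus trough fluorescence over baseline after final BAM8-22 challenge near maximal dose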
MrgX1 PAM conf – MrgX1 positive allosteric modulators, duplicate retest, confirmation, HEK293 cells, Fluo-4 calcium flux. shares compounds with MrgX1 PAM. Fluo-4 calcium fluorescence, FDSS. activation (ratio percentage), % at 10 µM. actives 13% (n = 1,200);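 active = ratio at least 3 SD above the weak peptide control, stable starting fluorescence, no direct agonism earlier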;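 also: compound followed by low BAM8-22 agonist challenge near EC20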
HEK293 Ca flux – nonspecific calcium signal in parental HEK293, confirmation, counter-screen for MrgX1 antagonist project, parental HEK293 cells, Fluo-4 calcium flux; fluorescence ratio F(max-min)/F0 at 10 µM; actives 2% (n = 4,000); Fluo-4 calcium fluorescence, FDSS; AID 624111, 2012; shares compounds with MrgX1 antag;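 active = duplicate-averaged calcium fluorescence ratio at least three times the standard deviation of buffer wells, a nonspecific response in parental cells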
HEK293 Ca counter – calcium response in parental HEK293 cells, primary screen, counter-screen for MrgX1 allosteric activator project, cell-based, Fluo-4 calcium flux, duplicate. Fluo-4 fluorescence ratio; active compounds read high. actives 0.4% (n = 4,000). shares compounds with MrgX1 antag. fluorescence ratio F(max-min)/F0 at 10 µM. AID 624114, 2012;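 active = calcium fluorescence ratio, averaged over duplicates, at least 3 SD of the buffer-well ratio, meaning a nonspecific response in receptor-free cells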;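 also: untransfected parental HEK293 lacking MrgX1 used as counterscreen for MrgX1 allosteric activators; fluorescence change taken during the second addition on a kinetic imager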
HEK293 Ca cntr2 – calcium response in parental HEK293 cells, primary screen, counter-screen for MrgX1 agonist project, cell-based, Fluo-4 calcium flux, duplicate, agonist mode; Fluo-4 calcium fluorescence (FDSS); active compounds read high; actives 8.7% (n = 4,000); fluorescence ratio F(max-min)/F0 at 10 µM; AID 624115, 2012; shares compounds with MrgX1 antag;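 active = calcium fluorescence ratio at least three times the spread of buffer wells, meaning a non-specific response in parental cells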
Starred values were filed as active, the others as inactive. Rows were chosen to be rich in hits. Some 3.5% of all compounds tested hit in one or more screens of this group.

CNc1nc(CC(C)=O)ns1 was read as MrgX1 ag inactive, RGS4 pot inactive, MrgX1 PAM inactive, RGS4 inh inactive and MrgX1 antag inactive.
For CCOC(=O)Cn1c(COc2ccccc2OC)[n+](C)c2ccccc21 the results were MrgX1 ag inactive, RGS4 pot inactive, MrgX1 PAM inactive, RGS4 inh inactive and MrgX1 antag inactive.
`Oc1ccc(-c2nccc(-c3ccc(F)cc3)n2)cc1` gave MrgX1 ag inactive, RGS4 pot inactive, MrgX1 PAM inactive, RGS4 inh inactive and MrgX1 antag inactive.
`COc1ccc(OC)c(S(=O)(=O)Nc2ccc(-c3ccc4nncn4n3)cc2)c1` gave MrgX1 ag inactive, RGS4 pot inactive, MrgX1 PAM inactive, RGS4 inh inactive and MrgX1 antag inactive.
COc1ccc(CCNC(=O)c2cc(C)oc2C)cc1OC was read as MrgX1 ag inactive, RGS4 pot inactive, MrgX1 PAM inactive, RGS4 inh inactive and MrgX1 antag inactive.
Screening COc1ccc(-n2c(O)c(C=Nc3ccccc3)c3ccccc3c2=O)cc1 returned MrgX1 ag inactive, RGS4 pot inactive, MrgX1 PAM inactive, RGS4 inh inactive and MrgX1 antag inactive.
For COc1cccc(-n2c(SCC(N)=O)nnc2-c2c[nH]c3ccccc23)c1 the results were MrgX1 ag inactive, RGS4 pot inactive, MrgX1 PAM 6.9*, RGS4 inh inactive, MrgX1 antag inactive, MrgX1 PAM conf inactive, HEK293 Ca flux inactive, HEK293 Ca counter inactive and HEK293 Ca cntr2 inactive.
For O=C(CSc1nc(-c2ccccc2)cs1)NCCN1C(=O)CSC1=O the results were MrgX1 ag inactive, RGS4 pot inactive, MrgX1 PAM 10*, RGS4 inh inactive, MrgX1 antag inactive, MrgX1 PAM conf inactive, HEK293 Ca flux inactive, HEK293 Ca counter inactive and HEK293 Ca cntr2 inactive.
Cc1ccc(C(F)(F)F)cc1NC(N)=S was read as MrgX1 ag inactive, RGS4 pot inactive, MrgX1 PAM 7.2*, RGS4 inh inactive, MrgX1 antag inactive, MrgX1 PAM conf inactive, HEK293 Ca flux inactive, HEK293 Ca counter inactive and HEK293 Ca cntr2 inactive.
`CCC(=O)N(c1ccc(C(=O)O)cc1)c1nc(-c2ccc(OC)cc2)c(C)s1` gave MrgX1 ag inactive, RGS4 pot inactive, MrgX1 PAM 6.5*, RGS4 inh inactive, MrgX1 antag inactive, MrgX1 PAM conf inactive, HEK293 Ca flux inactive, HEK293 Ca counter inactive and HEK293 Ca cntr2 inactive.
Nc1cc(=O)[nH]c(SCC(=O)Nc2cccc(Cl)c2)n1 was read as MrgX1 ag inactive, RGS4 pot inactive, MrgX1 PAM inactive, RGS4 inh inactive and MrgX1 antag inactive.
CC12CC3CC(C)(C1)CC(C(=O)NCc1cccnc1)(C3)C2 was read as MrgX1 ag inactive, RGS4 pot inactive, MrgX1 PAM inactive, RGS4 inh inactive and MrgX1 antag inactive.
Screening O=C(COc1ccc(Br)cc1Cl)c1ccc[nH]1 returned MrgX1 ag inactive, RGS4 pot inactive, MrgX1 PAM 9.7*, RGS4 inh inactive, MrgX1 antag inactive, MrgX1 PAM conf inactive, HEK293 Ca flux inactive, HEK293 Ca counter inactive and HEK293 Ca cntr2 inactive.
`Cc1cc(C)c(S(=O)(=O)NCCc2ccccc2)c(C)c1` gave MrgX1 ag inactive, RGS4 pot inactive, MrgX1 PAM 9.7*, RGS4 inh inactive, MrgX1 antag inactive, MrgX1 PAM conf inactive, HEK293 Ca flux inactive, HEK293 Ca counter inactive and HEK293 Ca cntr2 inactive.
`CCN(CC(=O)N1CCOCC1)S(=O)(=O)c1cc(Cl)ccc1Cl` gave MrgX1 ag inactive, RGS4 pot inactive, MrgX1 PAM inactive, RGS4 inh inactive and MrgX1 antag inactive.
Screening Cc1ccc(S(=O)(=O)N(CC(=O)N=Nc2c(O)[nH]c3ccccc23)c2cccc(C)c2)cc1 returned MrgX1 ag inactive, RGS4 pot inactive, MrgX1 PAM inactive, RGS4 inh inactive and MrgX1 antag inactive.
For COc1cccc(CNc2cccc(C(F)(F)F)c2)c1O the results were MrgX1 ag inactive, RGS4 pot inactive, MrgX1 PAM 36*, RGS4 inh inactive, MrgX1 antag inactive, MrgX1 PAM conf 10%*, HEK293 Ca flux inactive, HEK293 Ca counter inactive and HEK293 Ca cntr2 inactive.
For O=C(c1ccc(C23CC4CC(CC(C4)C2)C3)o1)N1CCOCC1 the results were MrgX1 ag inactive, RGS4 pot inactive, MrgX1 PAM 11*, RGS4 inh inactive, MrgX1 antag inactive, MrgX1 PAM conf inactive, HEK293 Ca flux inactive, HEK293 Ca counter inactive and HEK293 Ca cntr2 inactive.
For c1ccc(Cc2c[nH]c3ccccc23)cc1 the results were MrgX1 ag inactive, RGS4 pot inactive, MrgX1 PAM 6.6*, RGS4 inh inactive, MrgX1 antag inactive, MrgX1 PAM conf inactive, HEK293 Ca flux inactive, HEK293 Ca counter inactive and HEK293 Ca cntr2 inactive.
c1ccc(-c2csc(-c3cccnc3)n2)cc1 was read as MrgX1 ag inactive, RGS4 pot inactive, MrgX1 PAM 14*, RGS4 inh inactive, MrgX1 antag inactive, MrgX1 PAM conf inactive, HEK293 Ca flux inactive, HEK293 Ca counter inactive and HEK293 Ca cntr2 inactive.
CC(C)S(=O)(=O)c1cnc(N2CCOCC2)nc1N was read as MrgX1 ag inactive, RGS4 pot inactive, MrgX1 PAM 16*, RGS4 inh inactive, MrgX1 antag inactive, MrgX1 PAM conf inactive, HEK293 Ca flux inactive, HEK293 Ca counter inactive and HEK293 Ca cntr2 inactive.
